These results are taken from ChEMBL document CHEMBL2086389, “Synthesis and biological evaluation of crown ether fused quinazoline analogues as potent EGFR inhibitors” (Bioorg Med Chem Lett, 2012).

Structures are written as SMILES. Calls of active or inactive are those of the source. The rule behind the calls is not given here. Where only a bound is given, the exact number is not on record here.

Series [1] concerns the target T1, Epidermal growth factor receptor (Homo sapiens, UniProt P00533). Nature of the series: Inhibition of EGFR using GST-Crk as substrate assessed as phosphorylated Crk level after 20 mins by SDS-PAGE analysis. Summed up: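 Kinase mix was incubated with inhibitor at 0, 0.5, 2.5, 12.5 and 62.5 nM on ice for 10 min, then at 30 °C for 20 min. The reaction was quenched with SDS sample buffer at 100 °C for 4 min. Proteins were run on 10% SDS–PAGE and the dried gel was quantified by phosphorimager.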

The test system of another series is Rattus norvegicus. Nature of the series: AUC in rat at 35 mg/kg, po. It is filed as ADME, organism-based, Plasma. Also noted: dose 35 mg/kg, route oral. Conditions: in vivo. Summed up: (§1)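 Rats given a single oral dose (35 mg/kg) and a separate single intravenous dose (35 mg/kg). Pharmacokinetic parameters were derived from these two dosings.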
Series [2] is described as follows: Cmax in rat at 35 mg/kg, po. Type of series: ADME, organism-based. The arrangement: dose 35 mg/kg, route oral. Conditions: in vivo. A digest of the protocol:
as §1

Series [3] deals with T1, Epidermal growth factor receptor. Kind of series: Inhibition of EGFR-mediated intracellular tyrosine phosphorylation in EGF-stimulated human A431 cells after 2.5 hrs by SDS-PAGE analysis. It is filed as cell-based, A-431. Summed up:
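A431 cells were grown 2 days in DMEM with 10% FCS at 37 °C, 5% CO₂, then serum-starved 18 h. Inhibitor was added at 0, 10, 50, 250 and 1000 nM for 2.5 h at 37 °C. Cells were stimulated with 100 ng/ml EGF for 5 min and lysed in SDS buffer with 1 mM vanadate. Lysates were run on 10% SDS–PAGE, immunoblotted with anti-phosphotyrosine (pY99, 4G10), detected by ECL, and quantified by densitometry.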

The target of series [4] is Tyrosine-protein kinase ABL2 (Homo sapiens) (UniProt P42684). Kind of series: Inhibition of Arg at >[…] nM.
In series [5] the target is Tyrosine-protein kinase ABL1 (Homo sapiens) (UniProt P00519). Nature of the series: Inhibition of Abl at >[…] nM.
Another series concerns A-431. Kind of series: Antitumor activity against human A431 cells xenografted in mouse assessed as inhibition of tumor growth administered as po qd. It is filed as functional, organism-based. A digest of the protocol:
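Mice carried A431 xenografts. At a tumor volume of about 20 mm³ they were randomized, n = 10/group. Dosing was oral, once daily, at 30, 60 and 120 mg/kg in 0.5% CMC-Na vehicle, for 18–30 days. The positive control was Taxol 30 mg/kg ip once weekly. Tumor size was followed.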
(In general: Xenograft models place foreign cells or tissue in a host animal.)

For series [6], the target named is Proto-oncogene tyrosine-protein kinase Src (Homo sapiens) (UniProt P12931). Kind of series: Inhibition of c-Src at >1000 nM.
Series [7] can be described thus: Volume of distribution at steady state in rat at 35 mg/kg, iv and 35 mg/kg, po. Type of series: ADME, organism-based. Conditions: in vivo, read-out: Vdss. Summed up:
as §1

The nature of series [8]: Half life in rat at 35 mg/kg, po. Also noted: dose 35 mg/kg, route oral. Conditions: in vivo. Type of series: ADME, organism-based. A digest of the protocol: as §1
Series [9] can be described thus: Clearance in rat at 35 mg/kg, iv and 35 mg/kg, po. Type of series: ADME, organism-based. Conditions: in vivo. A digest of the protocol: as §1
Series [10] can be described thus: Oral bioavailability in rat at 35 mg/kg. Type of series: ADME, organism-based. Conditions: in vivo. A digest of the protocol: as §1
The nature of series [11]: Mean residence time in rat at 35 mg/kg, iv and 35 mg/kg, po. Type of series: ADME, organism-based. Conditions: in vivo. Summed up:
as §1

T1 sequence (P00533 whole entry): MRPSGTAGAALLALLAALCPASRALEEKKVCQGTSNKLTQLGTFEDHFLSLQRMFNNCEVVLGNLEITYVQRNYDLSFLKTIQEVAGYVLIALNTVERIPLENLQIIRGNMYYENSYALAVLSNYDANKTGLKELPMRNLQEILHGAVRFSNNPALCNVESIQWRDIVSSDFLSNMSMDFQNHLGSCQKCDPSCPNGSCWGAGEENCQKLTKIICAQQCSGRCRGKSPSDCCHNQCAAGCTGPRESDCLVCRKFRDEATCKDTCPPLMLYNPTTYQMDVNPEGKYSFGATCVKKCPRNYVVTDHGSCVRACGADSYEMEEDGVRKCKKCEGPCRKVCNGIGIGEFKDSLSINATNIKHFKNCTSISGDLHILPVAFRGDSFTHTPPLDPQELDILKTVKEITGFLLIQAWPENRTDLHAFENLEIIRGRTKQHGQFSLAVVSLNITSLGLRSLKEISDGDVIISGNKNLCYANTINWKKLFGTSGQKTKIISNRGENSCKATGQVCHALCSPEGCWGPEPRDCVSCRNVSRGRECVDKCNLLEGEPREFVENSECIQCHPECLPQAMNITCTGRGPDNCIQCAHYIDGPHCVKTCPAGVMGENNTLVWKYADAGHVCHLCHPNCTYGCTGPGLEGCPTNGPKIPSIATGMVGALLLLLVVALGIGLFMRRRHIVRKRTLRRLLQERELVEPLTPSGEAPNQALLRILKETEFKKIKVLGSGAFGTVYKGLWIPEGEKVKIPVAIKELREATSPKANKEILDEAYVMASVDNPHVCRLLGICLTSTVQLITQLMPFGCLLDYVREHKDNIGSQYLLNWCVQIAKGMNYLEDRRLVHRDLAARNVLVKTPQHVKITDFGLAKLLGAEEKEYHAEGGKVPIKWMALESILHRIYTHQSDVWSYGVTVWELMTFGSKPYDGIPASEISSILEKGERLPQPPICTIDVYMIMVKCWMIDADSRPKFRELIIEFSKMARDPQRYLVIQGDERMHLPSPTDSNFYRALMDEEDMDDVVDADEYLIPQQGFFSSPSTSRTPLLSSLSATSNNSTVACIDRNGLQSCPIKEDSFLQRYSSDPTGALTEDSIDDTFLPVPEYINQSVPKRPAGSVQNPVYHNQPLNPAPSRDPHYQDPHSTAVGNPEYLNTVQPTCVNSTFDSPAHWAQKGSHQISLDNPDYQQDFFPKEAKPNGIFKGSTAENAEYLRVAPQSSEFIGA
Sequence of Proto-oncogene tyrosine-protein kinase Src (Homo sapiens) (P12931 2-536 limits assumed): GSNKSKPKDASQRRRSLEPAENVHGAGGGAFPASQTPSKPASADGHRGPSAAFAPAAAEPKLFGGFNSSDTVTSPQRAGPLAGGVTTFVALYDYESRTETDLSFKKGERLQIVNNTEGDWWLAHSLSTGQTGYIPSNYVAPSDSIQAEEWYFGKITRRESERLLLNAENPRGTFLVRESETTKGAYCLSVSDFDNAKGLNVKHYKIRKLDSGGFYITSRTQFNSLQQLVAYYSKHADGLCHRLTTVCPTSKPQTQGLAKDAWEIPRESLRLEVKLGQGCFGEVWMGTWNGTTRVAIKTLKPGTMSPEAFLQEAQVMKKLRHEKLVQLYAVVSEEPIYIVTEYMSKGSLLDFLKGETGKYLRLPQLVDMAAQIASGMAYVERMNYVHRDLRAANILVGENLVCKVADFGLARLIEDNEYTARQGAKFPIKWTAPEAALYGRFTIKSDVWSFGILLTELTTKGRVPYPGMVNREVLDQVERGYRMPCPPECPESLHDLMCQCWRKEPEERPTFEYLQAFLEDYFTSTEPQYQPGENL
Sequence of Tyrosine-protein kinase ABL1 (Homo sapiens) (P00519 whole entry): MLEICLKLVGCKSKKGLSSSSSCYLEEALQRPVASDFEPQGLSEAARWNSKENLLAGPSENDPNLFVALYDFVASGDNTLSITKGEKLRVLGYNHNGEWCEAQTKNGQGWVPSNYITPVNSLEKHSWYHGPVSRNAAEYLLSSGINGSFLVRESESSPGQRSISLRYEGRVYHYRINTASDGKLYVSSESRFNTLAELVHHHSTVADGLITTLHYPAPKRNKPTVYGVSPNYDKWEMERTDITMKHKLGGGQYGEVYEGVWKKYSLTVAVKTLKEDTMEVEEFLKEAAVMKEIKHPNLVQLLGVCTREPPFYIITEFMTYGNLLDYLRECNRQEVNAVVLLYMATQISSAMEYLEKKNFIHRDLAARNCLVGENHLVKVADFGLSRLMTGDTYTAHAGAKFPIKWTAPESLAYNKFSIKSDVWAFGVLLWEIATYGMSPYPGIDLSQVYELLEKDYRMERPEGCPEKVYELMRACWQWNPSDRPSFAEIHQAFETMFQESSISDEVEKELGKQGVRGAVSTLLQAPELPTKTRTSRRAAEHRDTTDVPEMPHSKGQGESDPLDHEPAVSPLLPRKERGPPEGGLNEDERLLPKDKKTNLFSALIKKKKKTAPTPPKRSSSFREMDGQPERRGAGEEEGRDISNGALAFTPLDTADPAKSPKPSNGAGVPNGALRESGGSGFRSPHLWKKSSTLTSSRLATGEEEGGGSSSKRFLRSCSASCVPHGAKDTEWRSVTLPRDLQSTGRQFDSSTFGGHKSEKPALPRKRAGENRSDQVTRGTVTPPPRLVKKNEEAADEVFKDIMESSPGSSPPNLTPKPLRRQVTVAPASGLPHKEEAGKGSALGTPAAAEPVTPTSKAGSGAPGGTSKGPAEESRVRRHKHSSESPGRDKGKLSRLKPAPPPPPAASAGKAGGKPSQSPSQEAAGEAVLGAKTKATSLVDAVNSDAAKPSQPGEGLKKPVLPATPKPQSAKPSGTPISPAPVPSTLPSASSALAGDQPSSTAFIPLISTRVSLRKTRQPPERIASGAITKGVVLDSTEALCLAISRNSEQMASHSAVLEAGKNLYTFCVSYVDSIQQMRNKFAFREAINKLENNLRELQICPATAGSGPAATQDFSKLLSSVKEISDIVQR
Sequence of Tyrosine-protein kinase ABL2 (Homo sapiens) (P42684 whole entry): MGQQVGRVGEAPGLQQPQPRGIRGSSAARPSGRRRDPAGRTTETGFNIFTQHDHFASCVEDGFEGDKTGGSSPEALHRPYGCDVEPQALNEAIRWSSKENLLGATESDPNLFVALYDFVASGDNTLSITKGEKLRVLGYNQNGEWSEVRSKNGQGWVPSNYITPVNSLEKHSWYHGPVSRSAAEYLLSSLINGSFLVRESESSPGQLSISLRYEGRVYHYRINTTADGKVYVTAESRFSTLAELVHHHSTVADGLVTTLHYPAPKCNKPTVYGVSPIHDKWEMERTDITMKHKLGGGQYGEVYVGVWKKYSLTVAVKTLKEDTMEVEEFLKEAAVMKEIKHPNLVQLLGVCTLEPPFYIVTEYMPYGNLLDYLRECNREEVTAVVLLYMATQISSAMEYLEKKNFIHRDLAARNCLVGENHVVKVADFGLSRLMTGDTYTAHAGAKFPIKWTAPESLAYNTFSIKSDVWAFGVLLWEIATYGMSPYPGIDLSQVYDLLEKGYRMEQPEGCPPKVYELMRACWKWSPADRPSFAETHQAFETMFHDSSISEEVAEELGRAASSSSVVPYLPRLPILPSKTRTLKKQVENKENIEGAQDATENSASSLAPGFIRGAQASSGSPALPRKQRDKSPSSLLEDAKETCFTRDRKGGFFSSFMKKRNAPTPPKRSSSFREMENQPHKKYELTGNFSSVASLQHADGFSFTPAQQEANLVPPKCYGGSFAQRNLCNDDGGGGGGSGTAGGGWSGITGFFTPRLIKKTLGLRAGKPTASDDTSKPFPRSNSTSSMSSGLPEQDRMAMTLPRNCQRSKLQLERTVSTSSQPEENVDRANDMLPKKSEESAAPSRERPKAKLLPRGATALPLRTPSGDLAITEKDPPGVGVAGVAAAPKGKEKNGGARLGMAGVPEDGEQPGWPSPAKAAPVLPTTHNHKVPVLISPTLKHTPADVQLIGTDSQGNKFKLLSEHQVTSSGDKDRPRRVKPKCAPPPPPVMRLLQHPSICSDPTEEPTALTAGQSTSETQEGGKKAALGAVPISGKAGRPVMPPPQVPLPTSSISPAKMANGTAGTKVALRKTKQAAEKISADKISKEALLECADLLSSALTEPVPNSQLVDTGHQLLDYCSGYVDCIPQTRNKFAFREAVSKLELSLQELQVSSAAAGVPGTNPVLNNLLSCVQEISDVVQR

The term IC50 denotes the midpoint of a concentration-inhibition curve. As for `Brc1cccc(Nc2ncnc3cc4c(cc23)OCCOCCO4)c1`, the IC50 in [1] is 55 nM.
As usually defined, the Cmax is the highest concentration seen after dosing. In general, half-life refers to the time in which the quantity being followed falls by half. Low readings indicate fast loss, high ones slow loss. In general, bioavailability refers to the share of a dose that reaches the circulation, judged against a reference dose that is usually intravenous. By MRT is commonly meant a mean duration of stay, worked out from the concentration-time curve. Regarding `C#Cc1cccc(Nc2ncnc3cc4c(cc23)OCCOCCOCCO4)c1` [ICOTINIB], the AUC in the series on Rattus norvegicus is 49.4 µg/mL. Further, the Cmax in series [2] was found to be 6120 ng/mL. The IC50 in series [3] is 45 nM; in series [1] it was 2 nM. Also, the inhibition entry in series [4], in series [5] and in series [6] was “inactive” in each case. In addition, the inhibition result in the series with A-431 was “Dose-dependent effect”. In series [7], the Vd was found to be 3.9 L/kg. The compound also gave a half-life in [8] of 2.8 h. For the same compound, in [9], the clearance was found to be 21 mL/min/kg. For the same compound, the bioavailability in series [10] amounted to 52%. In addition, in series [11], the MRT worked out at 6.9 h.
Take `Brc1cccc(Nc2ncnc3cc4c(cc23)Oc2ccccc2O4)c1`: in series [1], the IC50 was found to be 120 nM.
Turning to `Brc1cccc(Nc2ncnc3cc4c(cc23)OCCOCCOCCO4)c1`, the IC50 in series [3] came out at 50 nM; in series [1], 5 nM.
In the case of `Cc1ccc(S(=O)(=O)N2CCOc3cc4ncnc(Nc5cccc(Br)c5)c4cc3OCC2)cc1`, the IC50 in [1] is 150 nM.
Regarding `Brc1cccc(Nc2ncnc3cc4c(cc23)OCCOCOCOCCO4)c1`, the IC50 in series [3] was 50 nM; in series [1], 5 nM.
In the case of `Brc1cccc(Nc2ncnc3cc4c(cc23)OCCCSCCCO4)c1`, the half-inhibitory concentration (IC50) is > 1000 nM in series [3] and 8 nM in [1].
For `Brc1cccc(Nc2ncnc3cc4c(cc23)OCCCO4)c1`, the concentration for half-maximal inhibition (IC50) in series [1] turned out to be 85 nM.
Take `Brc1cccc(Nc2ncnc3cc4c(cc23)OCCSCCO4)c1`: the results for the IC50 in series [3] and in [1] were > 1000 nM and 7 nM, respectively.
For `Fc1ccc(Nc2ncnc3cc4c(cc23)OCCOCCOCCO4)cc1Cl` the same measures were 45 nM and 2 nM.
Regarding `Clc1cccc(Nc2ncnc3cc4c(cc23)OCCOCCOCCO4)c1`, the IC50 in series [3] was found to be 55 nM; in [1], 2 nM.
